# Experimental data from ChEMBL document CHEMBL1629636, “In vitro susceptibility of Borrelia spielmanii to antimicrobial agents commonly used for treatment of Lyme disease” (2009).
# Tests used:
# Borrelia spielmanii [1] = experiment: Antimicrobial activity against Borrelia spielmanii isolate PMew after 72 hrs by colorimetric assay; type: functional; conditions: Borreliella spielmanii
# Outline: (§1)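 Tested in microtiter trays preloaded with lyophilized antibiotics; clinical isolates were low-passage (10 to 20 passages). MIC was read by colorimetric assay after 72 h. MBC was defined as 100% killing in liquid medium at 72 h: aliquots from vials showing no growth were diluted 1:1,000 in BSK and checked for regrowth after 3 weeks of subculture. Values are medians of three independent experiments on separate days.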
# Borrelia spielmanii [2] = experiment: Antimicrobial activity against Borrelia spielmanii isolate PSig2 after 72 hrs by colorimetric assay; type: functional; conditions: Borreliella spielmanii, isolate PSig2, 72 h; outline: as §1
# Borrelia spielmanii [3] = experiment: Antimicrobial activity against Borrelia spielmanii isolate PC-Eq17 after 72 hrs by colorimetric assay; type: functional; conditions: Borreliella spielmanii, isolate PC-Eq17, 72 h; outline: as §1
# Borrelia spielmanii [4] = experiment: Antimicrobial activity against Borrelia spielmanii isolate PHap after 72 hrs by colorimetric assay; type: functional; conditions: Borreliella spielmanii; outline: as §1
# Borrelia spielmanii [5] = experiment: Antimicrobial activity against Borrelia spielmanii isolate PJes after 72 hrs by colorimetric assay; type: functional; conditions: Borreliella spielmanii; outline: as §1
# Borrelia spielmanii [6] = experiment: Antimicrobial activity against Borrelia spielmanii isolate PAnz after 72 hrs by colorimetric assay; type: functional; conditions: Borreliella spielmanii; outline: as §1
# Borrelia spielmanii [7] = experiment: Antimicrobial activity against Borrelia spielmanii isolate PMai after 72 hrs by colorimetric assay; type: functional; conditions: Borreliella spielmanii; outline: as §1
# [8] = Antimicrobial activity against Borrelia spielmanii A14S after 72 hrs by colorimetric assay; type: functional; conditions: Borreliella spielmanii
# Outline: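 Low-passage isolates (10 to 20 passages) grown in BSK medium were tested in microtiter trays precoated with lyophilized antimicrobials. MIC was read colorimetrically after 72 h. Independent experiments were run on three different days, and the MIC reported is the median of the three.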
# Borrelia spielmanii [9] = experiment: Antimicrobial activity against Borrelia spielmanii isolate TIsar2 after 72 hrs by colorimetric assay; type: functional; conditions: Borreliella spielmanii, isolate TIsar2, 72 h; outline: as §1
# Borrelia spielmanii [10] = experiment: Antimicrobial activity against Borrelia spielmanii isolate TIsar3 after 72 hrs by colorimetric assay; type: functional; conditions: Borreliella spielmanii, isolate TIsar3, 72 h; outline: as §1
# [11] = Antimicrobial activity against Borrelia burgdorferi B31 after 72 hrs by colorimetric assay; type: functional; conditions: Borreliella burgdorferi; outline: as §1
# Borrelia burgdorferi = experiment: Antimicrobial activity against Borrelia burgdorferi isolate LW2 after 72 hrs by colorimetric assay; type: functional; conditions: Borreliella burgdorferi, isolate LW2, 72 h; outline: as §1
# Borrelia afzelii [12] = experiment: Antimicrobial activity against Borrelia afzelii isolate FEM1 after 72 hrs by colorimetric assay; type: functional; conditions: Borreliella afzelii, isolate FEM1, 72 h; outline: as §1
# Borrelia afzelii [13] = experiment: Antimicrobial activity against Borrelia afzelii isolate G600 after 72 hrs by colorimetric assay; type: functional; conditions: Borreliella afzelii, isolate G600, 72 h; outline: as §1
# Borrelia afzelii [14] = experiment: Antimicrobial activity against Borrelia afzelii isolate G1039 after 72 hrs by colorimetric assay; type: functional; conditions: Borreliella afzelii, isolate G1039, 72 h; outline: as §1
# Borrelia garinii [15] = experiment: Antimicrobial activity against Borrelia garinii isolate PSth after 72 hrs by colorimetric assay; type: functional; conditions: Borreliella garinii; outline: as §1
# Borrelia garinii [16] = experiment: Antimicrobial activity against Borrelia garinii isolate M2094 after 72 hrs by colorimetric assay; type: functional; conditions: Borreliella garinii, isolate M2094, 72 h; outline: as §1
# Borrelia garinii [17] = experiment: Antimicrobial activity against Borrelia garinii isolate G1 after 72 hrs by colorimetric assay; type: functional; conditions: Borreliella garinii, isolate G1, 72 h; outline: as §1
# Staphylococcus aureus = experiment: Antimicrobial activity against Staphylococcus aureus ATCC 29213 after 72 hrs by colorimetric assay; type: functional; conditions: ATCC 29213, 72 h
# Outline: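 Quality-control MIC followed the CLSI method with two changes: BSK medium was used, and the antibiotic-medium preparation was preincubated for 48 h before testing. Tests were run on three different days, and the MIC reported is the median of the three.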
# Borrelia spielmanii [18] = experiment: Antimicrobial activity against Borrelia spielmanii isolate PC-Eq17 after 120 hrs by colorimetric assay; type: functional; conditions: Borreliella spielmanii, isolate PC-Eq17, 120 h
# Borrelia spielmanii [19] = experiment: Antimicrobial activity against Borrelia spielmanii isolate PC-Eq17 assessed as reduction in bacterial count at 2 ug/ml after 72 hrs; type: functional, Borreliella spielmanii; parameters: scale not given: the % may be the effect or the level left
# Outline: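 Time-kill assay: the isolate was exposed to ceftriaxone for up to 120 h. Growth was followed by conventional counts of morphologically intact motile cells and compared with a drug-free growth control. Values are means of two independent experiments run on different days.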
# Borrelia = experiment: Antimicrobial activity against Borrelia clinical isolate after 72 hrs by colorimetric assay; type: functional; outline: as §1
compound,measurement,setting,value
CO/N=C(\C(=O)N[C@@H]1C(=O)N2C(C(=O)O)=C(CSc3nc(=O)c(O)nn3C)CS[C@H]12)c1csc(N)n1 [CEFTRIAXONE],MBC,Borrelia spielmanii [1],4 µg/mL
same,MIC,Borrelia spielmanii [1],0.125 µg/mL
same,MBC,Borrelia spielmanii [2],1 µg/mL
same,MIC,Borrelia spielmanii [2],0.0312 µg/mL
same,MBC,Borrelia spielmanii [3],2 µg/mL
same,MIC,Borrelia spielmanii [3],0.0312 µg/mL
same,MBC,Borrelia spielmanii [4],2 µg/mL
same,MIC,Borrelia spielmanii [4],0.0625 µg/mL
same,MBC,Borrelia spielmanii [5],2 µg/mL
same,MIC,Borrelia spielmanii [5],0.0312 µg/mL
same,MBC,Borrelia spielmanii [6],1 µg/mL
same,MIC,Borrelia spielmanii [6],0.0156 µg/mL
same,MBC,Borrelia spielmanii [7],4 µg/mL
same,MIC,Borrelia spielmanii [7],0.0625 µg/mL
same,MBC,[8],0.5 µg/mL
same,MIC,[8],0.0312 µg/mL
same,MBC,Borrelia spielmanii [9],0.5 µg/mL
same,MIC,Borrelia spielmanii [9],0.0156 µg/mL
same,MBC,Borrelia spielmanii [10],0.5 µg/mL
same,MIC,Borrelia spielmanii [10],0.0625 µg/mL
same,MBC,[11],2 µg/mL
same,MIC,[11],0.0312 µg/mL
same,MBC,Borrelia burgdorferi,4 µg/mL
same,MIC,Borrelia burgdorferi,0.0312 µg/mL
same,MBC,Borrelia afzelii [12],2 µg/mL
same,MIC,Borrelia afzelii [12],0.0625 µg/mL
same,MBC,Borrelia afzelii [13],0.5 µg/mL
same,MIC,Borrelia afzelii [13],0.0625 µg/mL
same,MBC,Borrelia afzelii [14],0.5 µg/mL
same,MIC,Borrelia afzelii [14],0.0312 µg/mL
same,MBC,Borrelia garinii [15],2 µg/mL
same,MIC,Borrelia garinii [15],0.0312 µg/mL
same,MBC,Borrelia garinii [16],2 µg/mL
same,MIC,Borrelia garinii [16],0.0312 µg/mL
same,MBC,Borrelia garinii [17],2 µg/mL
same,MIC,Borrelia garinii [17],0.0312 µg/mL
same,MIC,Staphylococcus aureus,4 µg/mL
same,MBC,Borrelia spielmanii [18],2 µg/mL
same,Activity,Borrelia spielmanii [19],99.9%
same,MBC90,Borrelia,4 µg/mL
same,MIC90,"Borrelia; Borrelia, 72 h",0.0625 µg/mL
